ChEMBL document CHEMBL1144321, “Synthesis and evaluation of novel peripherally restricted kappa-opioid receptor agonists” (Bioorg Med Chem Lett, 2005)

How the values were obtained:
Mus musculus = test: Effective dose that induced platform sedation after subcutaneous administration in mice; assay type: functional; details: sc
How it was run: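 Mice screened first for baseline latency to step fully off a slightly raised platform (11 × 8 × 3 cm); animals with baseline >15 s excluded. Drug or vehicle (20% aqueous creamaphor) given s.c. at back of neck; latency retested 20 min later, 30 s cut-off. % sedation = (test − baseline)/(30 s − baseline) × 100; ED50 from dose–response.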

Rattus norvegicus = test: In vivo inhibition of formalin induced flinching after intra paw dosing of compound at 300 ug

`CN(C(=O)Cc1ccc(C(F)(F)F)cc1)[C@H](CN1CCCC1)c1cccc(NC(=O)CCC(=O)O)c1` showed an ED50 (Mus musculus) of 47 mg/kg and an Inhibition (Rattus norvegicus) of 73%.
Compound `CN(C(=O)Cc1ccc(C(F)(F)F)cc1)[C@H](CN1CCCC1)c1cccc(NS(N)(=O)=O)c1` has an ED50 (Mus musculus) of 13 mg/kg and an Inhibition (Rattus norvegicus) of 73%.
`CN(C(=O)Cc1ccc(C(F)(F)F)cc1)[C@H](CN1CCCC1)c1cccc(NS(C)(=O)=O)c1` showed an ED50 (Mus musculus) of 89 mg/kg and an Inhibition (Rattus norvegicus) of 77%.
With `CN(C(=O)Cc1ccc(C(F)(F)F)cc1)[C@H](CN1CCCC1)c1ccccc1` the ED50 (Mus musculus) was 0.13 mg/kg and the Inhibition (Rattus norvegicus) was 92%.
With `COc1cccc(C(CN2CCCC2)N(C)C(=O)Cc2ccc(C(F)(F)F)cc2)c1` (racemic) the Inhibition (Rattus norvegicus) was 99%.
`CN(C(=O)Cc1ccc(C(F)(F)F)cc1)C(CN1CCCC1)c1cccc(O)c1` (racemic) showed an Inhibition (Rattus norvegicus) of 99%.
`CN(C(=O)Cc1ccc(C(F)(F)F)cc1)C(CN1CCCC1)c1cccc(OCC(=O)O)c1` (racemic) gave an ED50 (Mus musculus) of over 300 mg/kg and an Inhibition (Rattus norvegicus) of 93%.
`CN(C(=O)Cc1ccc(C(F)(F)F)cc1)C(CN1CCCC1)c1cccc(OCC(=O)OC(C)(C)C)c1` (racemic) showed an ED50 (Mus musculus) of 140 mg/kg and an Inhibition (Rattus norvegicus) of 84%.
`CN(C(=O)Cc1ccc(Cl)c(Cl)c1)C(CN1CCCC1)c1cccc(OCC(=O)O)c1` (stereo not given) [ICI-204448] showed an ED50 (Mus musculus) of 5.2 mg/kg.
